According to paper PMC3573876 (The Journal of antibiotics, 2012):

What was measured:
[1] = system: activated p65 subunits of NF-κB in the nucleus of HeLa cells; assay: ELISA based NF-κB p65 inhibitory assay; type: cell-based, human; conditions: for IC50: read-out: NF-κB inhibitory activity IC50 values, p65 binding, HeLa cells, ELISA
EGFR tyrosine kinase = EGFR tyrosine kinase (Homo sapiens, UniProt P00533); assay: EGFR enzymatic assay; type: biochemical; conditions: read-out: EGFR inhibition IC50; luminescence kinase assay
Cytotoxicity assay [2] = type: cell-based; conditions: human
Cytotoxicity assay [3] = type: cell-based; conditions: human; remark: listed apart in the source
[4] = system: HepG2 (hepatocellular carcinoma); conditions: HepG2 human cell line; cited from earlier work
A549 (adenocarcinoma) = conditions: A549 human cell line; cited from earlier work
[5] = system: human epidermal growth factor receptor-2 (HER2/ErbB-2); conditions: cell-free ELISA assay; cited from earlier work
[6] = system: vascular endothelial growth factor receptor-1/fms-like tyrosine kinase-1 (VEGFR-1/Flt-1); conditions: cell-free ELISA assay; cited from earlier work
[7] = system: epidermal growth factor receptor (EGFR); conditions: cell-free ELISA assay; cited from earlier work
Cytotoxicity assay [8] = type: cell-based; conditions: human, MCF-7 breast carcinoma cells
How it was run: (§1)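 Cells were exposed continuously to the test compound for 72 h, then stained with sulforhodamine B. IC50 was the concentration that reduced staining by 50% relative to untreated controls. Positive controls were run alongside. MCF-7 came from a cancer-centre stock, NCI-H460 from ATCC, and SF-268 from the NCI Developmental Therapeutics Program.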

Cytotoxicity assay [9] = type: cell-based; conditions: human, NCI-H460 large cell lung carcinoma cells
How it was run: as §1

Cytotoxicity assay [10] = type: cell-based; conditions: human, SF-268 astrocytoma cells
How it was run: as §1

Sequence of EGFR tyrosine kinase (P00533 25-1210): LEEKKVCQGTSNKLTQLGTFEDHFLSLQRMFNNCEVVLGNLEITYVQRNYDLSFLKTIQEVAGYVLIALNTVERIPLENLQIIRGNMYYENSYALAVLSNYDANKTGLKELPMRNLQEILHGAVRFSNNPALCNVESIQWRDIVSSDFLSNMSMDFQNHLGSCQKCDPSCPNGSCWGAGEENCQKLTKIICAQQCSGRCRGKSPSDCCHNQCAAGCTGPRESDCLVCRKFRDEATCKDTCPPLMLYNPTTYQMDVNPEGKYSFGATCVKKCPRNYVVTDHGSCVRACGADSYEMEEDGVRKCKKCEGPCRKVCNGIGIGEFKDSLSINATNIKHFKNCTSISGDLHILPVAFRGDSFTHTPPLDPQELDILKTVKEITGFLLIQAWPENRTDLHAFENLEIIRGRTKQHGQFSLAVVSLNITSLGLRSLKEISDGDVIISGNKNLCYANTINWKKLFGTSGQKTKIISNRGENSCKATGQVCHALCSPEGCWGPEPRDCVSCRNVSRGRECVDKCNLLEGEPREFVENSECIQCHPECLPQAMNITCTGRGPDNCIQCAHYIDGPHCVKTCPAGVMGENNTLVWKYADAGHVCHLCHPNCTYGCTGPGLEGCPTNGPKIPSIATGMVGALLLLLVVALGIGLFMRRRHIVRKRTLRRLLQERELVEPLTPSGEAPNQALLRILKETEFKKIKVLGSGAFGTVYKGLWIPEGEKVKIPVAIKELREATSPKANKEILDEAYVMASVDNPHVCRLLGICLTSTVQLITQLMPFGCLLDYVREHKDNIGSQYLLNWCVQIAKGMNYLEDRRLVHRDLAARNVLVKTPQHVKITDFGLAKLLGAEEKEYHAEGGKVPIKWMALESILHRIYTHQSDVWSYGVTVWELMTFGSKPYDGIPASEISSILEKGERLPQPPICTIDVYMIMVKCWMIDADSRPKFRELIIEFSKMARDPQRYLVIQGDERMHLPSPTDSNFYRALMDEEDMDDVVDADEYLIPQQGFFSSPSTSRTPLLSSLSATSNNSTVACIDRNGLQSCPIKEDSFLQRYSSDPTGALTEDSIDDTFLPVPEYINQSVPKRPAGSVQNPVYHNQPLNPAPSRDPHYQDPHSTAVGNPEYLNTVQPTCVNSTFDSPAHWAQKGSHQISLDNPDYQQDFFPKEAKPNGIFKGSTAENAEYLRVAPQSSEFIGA

CC[C@@]12SS[C@]3(C(=O)N1C)[C@@H](O)[C@]1(C45c6ccccc6N[C@@H]4N4C(=O)[C@@]6(CC)SS[C@@]4(C(=O)N6C)[C@H]5O)c4ccccc4N[C@@H]1N3C2=O (some centres unmarked) [Verticillin H (1), verticillin H]
IC50 [1]: > 10 µM | IC50 (EGFR tyrosine kinase): > 10 µM

COC(=O)[C@H]1[C@@H](O)[C@@]2(O)c3c(OC)cc(O[C@@H]4O[C@@H]([C@H](O)CO)CO[C@H]4OC)cc3O[C@@]2(c2ccc(OC)cc2)[C@@H]1c1ccccc1 [Silvestrol]
IC50 (Cytotoxicity assay [2]): 0.01 µM | IC50 (Cytotoxicity assay [3]): 0.01 µM

CC(O)[C@@]12SS[C@]3(C(=O)N1C)[C@@H](O)[C@]1([C@@]45c6ccccc6N[C@@H]4N4C(=O)[C@]6(C)SS[C@]4(C(=O)N6C)[C@H]5O)c4ccccc4N[C@@H]1N3C2=O (some centres unmarked) [Sch 52901 (2), Sch 52900]
NF-κB assay activity (in words) [1]: sub-micromolar range | IC50 [1]: 0.5 µM

CC[C@@]12SS[C@]3(C(=O)N1C)[C@@H](O)C1(C45c6ccccc6N[C@@H]4N4C(=O)[C@]6([C@@H](C)O)SS[C@]4(C(=O)N6C)[C@H]5O)c4ccccc4N[C@@H]1N3C2=O (some centres unmarked) [Gliocladicillin C (4), gliocladicillin C]
Cytotoxic activity on HepG2 [4]: high cytotoxic activity | Cytotoxic activity on A549 (A549 (adenocarcinoma)): high cytotoxic activity | IC50 [1]: > 10 µM | IC50 (EGFR tyrosine kinase): > 10 µM

CN1C(=O)[C@]23SS[C@@]1(C)C(=O)N2[C@H]1Nc2ccccc2[C@@]1([C@@]12c4ccccc4N[C@@H]1N1C(=O)[C@@]4(C)SS[C@]1(C(=O)N4C)[C@H]2O)[C@@H]3O [Verticillin A (3), verticillin A]
NF-κB assay activity (in words) [1]: sub-micromolar range | IC50 [1]: 0.1 µM | IC50 (EGFR tyrosine kinase): > 10 µM

Sch 52901 [Sch 52900 (5)]
IC50 [1]: > 10 µM

CN1C(=O)[C@@]23C[C@]4([C@]56C[C@@]78SS[C@@](C)(C(=O)N7[C@H]5Nc5ccccc56)N(C)C8=O)c5ccccc5N[C@@H]4N2C(=O)[C@]1(C)SS3 [11,11′-Dideoxyverticillin]
Tyrosine kinase inhibitory activity, HER2/ErbB-2 [5]: µM range | Tyrosine kinase inhibitory activity, VEGFR-1/Flt-1 [6]: nM range | Tyrosine kinase inhibitory activity, EGFR [7]: nM range

CC[C@@]1(O)C(=O)OCc2c1cc1n(c2=O)Cc2cc3ccccc3nc2-1 [Camptothecin]
IC50 at 72 h (Cytotoxicity assay [8]): 0.13 µM | IC50 at 72 h (Cytotoxicity assay [9]): 0.01 µM | IC50 at 72 h (Cytotoxicity assay [10]): 0.01 µM
